Compound activity (PubChem BioAssay)
Calpain2 inh: calpain II (pig) inhibition; purified calpain II, fluorogenic peptide substrate, 30 min; inhibition, % at 16 µM; 0.37% of 220,000 active;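 active = inhibition above about 50%, limit read from the data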
FXIIa inh: inhibitors of human coagulation factor XIIa. P00748. purified FXIIa, Boc-QGR-AMC fluorogenic substrate, 2 h. inhibition, % at 5 µM. 0.3% of 220,000 active; in the data active = inhibition above about 40%;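 also: 0% = enzyme with no compound and 100% = blank without enzyme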
Target sequence (P00748 20-372 limits assumed): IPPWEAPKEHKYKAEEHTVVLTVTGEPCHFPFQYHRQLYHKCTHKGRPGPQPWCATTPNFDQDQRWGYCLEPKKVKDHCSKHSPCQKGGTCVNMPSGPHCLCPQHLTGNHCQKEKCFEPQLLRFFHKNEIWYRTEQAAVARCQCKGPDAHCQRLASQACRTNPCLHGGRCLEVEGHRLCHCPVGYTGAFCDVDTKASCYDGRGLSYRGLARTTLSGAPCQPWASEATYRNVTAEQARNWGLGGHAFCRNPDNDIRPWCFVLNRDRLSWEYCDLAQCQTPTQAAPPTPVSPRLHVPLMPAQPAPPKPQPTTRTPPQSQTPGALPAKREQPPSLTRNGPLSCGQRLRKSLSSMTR
Target sequence (P00748 373-615 limits assumed): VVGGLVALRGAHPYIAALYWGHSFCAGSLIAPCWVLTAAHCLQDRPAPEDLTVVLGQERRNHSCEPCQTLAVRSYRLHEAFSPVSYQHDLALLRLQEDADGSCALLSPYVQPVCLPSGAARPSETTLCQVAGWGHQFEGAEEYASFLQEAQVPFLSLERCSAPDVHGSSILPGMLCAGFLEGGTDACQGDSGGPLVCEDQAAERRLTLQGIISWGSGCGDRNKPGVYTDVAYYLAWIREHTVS
thrombin 1536: thrombin (human) inhibition | P00734 | alpha-thrombin, Boc-VPR-AMC fluorogenic substrate cleavage | inhibition, % at 5 µM | 0.26% of 220,000 active | AID 1046;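 active = inhibition at or above 40%; inactive = inhibition below 40%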;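 also: 0% = enzyme with no compound and 100% = wells without enzyme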
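signal = AMC fluorescence, 355/460 nm | material = human alpha-thrombin enzyme | control set = enzyme without compound as high, wells lacking enzyme as low | times = reaction at room temperature | read-out basis = percent inhibition scaled between no-compound controls and no-enzyme blanks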
hK5 inh: inhibitors of human kallikrein 5; 0.59% of 210,000 active; Q9Y337; AID 873; recombinant hK5, fluorogenic AMC substrate cleavage; inhibition, % at 5 µM;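 active = inhibition of 40% or more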;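 also: 0% = enzyme controls without compound and 100% = no-enzyme blanks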
FXIa inh: blocks human coagulation factor XIa protease activity; inhibition, % at 5 µM; P03951; 0.14% of 220,000 active; purified FXIa, Boc-Glu-Ala-Arg-AMC fluorogenic substrate;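 active = inhibition of at least 40%; inactive = inhibition below 40%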;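 also: fluorescence of freed AMC excited at 355 nm; 0% = enzyme without compound and 100% = no enzyme blank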
Numbers without * were called inactive; / = no result given. Sampled rows, rich in hits. Any-hit rate of the full collection: about 1.4%.

SMILES	Calpain2 inh	FXIIa inh	thrombin 1536	hK5 inh	FXIa inh
COc1cccc(/C=N/NC(=O)CN(CCc2ccccc2)S(=O)(=O)c2ccc(NC(C)=O)cc2)c1	-37	11	-2	-3	15
Cc1ccc(N=c2c([N+](=O)[O-])nn(-c3ccc4c(c3)OCCO4)n2O)c(Cl)c1	53*	8	-7	2	0
CCNc1nc(N)nc(Oc2ccc(OCCOc3ccc(Cl)cc3Cl)nn2)n1	-18	7	0	0	-3
COc1ccc(OC)c(N(CC(=O)N2CCN(c3cc(Cl)ccc3C)CC2)S(C)(=O)=O)c1	57*	10	-2	-20	6
CCN(CC)CCCNC(=O)Cn1cnc2ccc(S(=O)(=O)N3CCC(C)CC3)cc2c1=O	12	32	17	45*	34
O=C(Nc1ccc(Cl)cc1)c1cc2c(cc1O)[nH]c1ccccc12	-63	8	-1	0	1
O=C(COc1ncnc2sccc12)NC1CCS(=O)(=O)C1 (centres undefined)	-29	10	2	1	6
COc1cc(NC(=O)CSCC(=O)Nc2cc(OC)cc(OC)c2)cc(OC)c1	9	7	1	5	1
O=C(c1ccco1)n1nc(-c2cccnc2)nc1NCc1ccco1	-3	19	96*	4	11
COC(=O)NCC(c1ccco1)N1CCN(c2ccc(F)cc2)CC1 (centres undefined)	10	-2	27	43*	0
CCOc1cc(C(=O)Nc2ncn[nH]2)cc(OCC)c1OCC	1	11	-1	1	1
COc1cccc(NC(C)(C)c2nnnn2-c2c(C)cccc2C)c1	24	66*	1	29	44*
O=C1C2CCCCC2C(=O)N1c1ccc(NC2CCCCC2)c([N+](=O)[O-])c1 (centres undefined)	61*	6	-4	-21	-2
Cc1cc(=O)n2c(n1)SCOC2	8	43*	5	35	21
COCCNC(=O)C/C(C)=N/NC(=O)C(=O)NC1CCCCC1	-28	6	-8	0	-3
CCC1Oc2ccccc2N(CC(=O)NCc2cccs2)C1=O (centres undefined)	-23	9	1	/	-2
O=C(O)c1cccc(NC(=S)N/N=C/c2ccccc2OCc2cccc(Br)c2)c1	56*	2	2	0	-3
COc1ccc(CCNC(=O)COc2ccc(S(=O)(=O)NC3CCCCC3)cc2Cl)cc1	32	17	6	-9	5
CC(C)(C)NC(=O)NC(=O)CN1CCc2ccccc21	23	1	-9	-8	-3
O=C(NC(=S)Nc1ccc(S(=O)(=O)Nc2nccs2)cc1)c1ccccc1F	21	77*	19	10	28
c1cc(Nc2ncnc3sccc23)cc(-c2nnc3n2CCCCC3)c1	-15	12	0	2	8
CC(C)(CO)N=Cc1c(O)[nH]c2ccccc12	-2	17	1	48*	4
COc1cccc(C=NCCNC(=O)c2nonc2N)c1O	101*	12	0	-2	0
COC(=O)[C@@H](NC(=O)NC(C)CCc1ccccc1)C(C)C (some centres undefined)	-32	18	-8	-4	5
COCCCNC(=O)C1CCC(CNS(=O)(=O)c2ccc(C)cc2)CC1 (centres undefined)	2	1	-6	-2	-4
SMILES	Calpain2 inh	FXIIa inh	thrombin 1536	hK5 inh	FXIa inh
COc1ccc(Oc2ccc3c(C(F)(F)F)cc(C(F)(F)F)nc3n2)cc1	-27	17	4	-18	-22
O=C(c1ccco1)N1CCN(C(=O)N2c3ccccc3Sc3ccccc32)CC1	4	5	104*	43*	10
Cc1ccc(NC(=O)CSCC(=O)NCCc2ccccn2)c(C)c1	-17	13	0	17	14
Cc1nn(CC(=O)c2ccc(Cl)s2)c(C)c1[N+](=O)[O-]	12	28	12	24	43*
CCOC(=O)N1CCN(CC(O)COc2c(C)cccc2C)CC1 (centres undefined)	-9	23	4	-14	9
O=C(Nc1cccc([N+](=O)[O-])c1)c1ccncc1	4	-1	-7	-7	-1
COc1ccc(-n2c3c(cc(C(=O)N4CCC(C)CC4)c2=O)C(=O)CC(C)(C)C3)cc1	-19	9	-6	-1	1
CC1=C(C(=O)N2CCCCC2)C(c2cccs2)C2=C(CCCC2=O)N1 (centres undefined)	/	-6	2	138*	-4
Cc1cc(C)n(C(=O)CNc2cccc(Cl)c2C)n1	13	44*	5	46*	5
C=C(C)CN(CC)C(=O)CC1C(=O)NCCN1CC(C)(C)C (centres undefined)	0	6	44*	1	4
COc1ccc(CN(C(=O)c2ccc3c(c2)OCCO3)C(C(=O)NC2CCCCC2)c2ccc3ncccc3c2)cc1 (centres undefined)	-90	0	4	150*	-6
CCCN(CCC)C(=O)Cn1c(=O)n(CCCCCC(=O)Nc2ccccc2)c(=O)c2sccc21	17	4	-1	-1	-4
O=C(COC(=O)c1ccccc1O)NCCCc1ccccc1	-4	7	-2	/	0
Cc1n[nH]c(C)c1CCC(=O)N/N=C/c1c[nH]c2ccccc12	12	27	2	58*	48*
CCCNc1sc(S(=O)(=O)CCC)nc1S(=O)(=O)c1ccc(C)cc1	1	4	-22	-3	-9
Cc1ccc(S(=O)(=O)N(C)CC(=O)Nc2ccccc2)cc1	12	23	14	53*	15
O=C(Nc1cccc(S(=O)(=O)N2CCOCC2)c1)c1c2c(nc3ccccc13)CCC2	-76	11	-4	-24	6
C=CC#CC1(O)CC(C)N(C)CC1C (centres undefined)	27	28	31	46*	28
CC1Cc2ccccc2N1S(=O)(=O)c1cccc2nsnc12 (centres undefined)	10	43*	2	21	19
COc1ccccc1NC(=O)CCS(=O)(=O)c1ccccc1	3	24	52*	29	31
O=C(NCc1cccs1)C1CCC(CNS(=O)(=O)c2cccc3nsnc23)CC1 (centres undefined)	19	8	2	52*	2
Clc1cccc(Cl)c1Cn1cnc2c(NCc3ccco3)ncnc21	8	-6	14	61*	3
Nc1nc(SCC(=O)Nc2ccc([N+](=O)[O-])cc2)n[nH]1	19	6	-7	-5	-6
CCCCOCCCNC(=O)C1CCCCC1	12	10	13	41*	7
Nc1n[nH]c(N)c1N=Nc1ccc(F)cc1	51*	4	23	4	-5
CCCCNC(=O)CCC(=O)Nc1ccc2nc(N3CCC(C)CC3)cc(C)c2c1	-326	8	-7	1	-2
N#CC(c1ccccc1)N(CCCCl)C(=O)c1ccc(Br)cc1 (centres undefined)	8	9	-2	-22	5
Cc1nc2sccn2c(=O)c1Br	6	-12	-1	-1	-2
